The values below come from ChEMBL document CHEMBL1130109, “Novel 99mTc aminobisthiolato/monothiolato "3 + 1" mixed ligand complexes: structure-activity relationships and preliminary in vivo validation as brain blood flow imaging agents” (J Med Chem, 1997).

A short description of series [1]: Retention ratio is measured as the brain uptake (%ID/organ) at 30 min pi divided by the brain uptake at 5 min pi. The format is functional. In a few lines: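 Brain % ID/organ in tail-vein-injected male Swiss Albino mice (0.1 mL, 2–3 μCi purified 99mTc complex in 50% methanol; γ-counted after cardiectomy under ether). Mean brain % ID/organ at 30 min pi was divided by the mean at 5 min pi.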

Series [2] can be described thus: % ID/gram in brain divided by %ID/gram in blood at 5 minutes. The format is functional, tissue-based. The essentials:
(§1)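 Male Swiss Albino mice (19–34g, at least five per group) got HPLC-purified 99mTc complex in 50% methanol, 0.1 mL, 2–3 μCi, by tail vein. They were killed by cardiectomy under light ether at 5, 10, 30 or 60 min. % ID/g (% ID/organ ÷ organ weight) of brain was divided by that of blood; blood assumed 7% of body weight.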

Series [3] in a line: % ID/gram in brain divided by %ID/gram in blood at 60 minutes. In kind it is functional, tissue-based. In a few lines:
as §1

Series [4] can be described thus: % ID/gram in brain divided by %ID/gram in blood at 10 minutes. In kind it is functional, tissue-based. In a few lines: as §1
The species named for series [5] is Mus musculus. Put plainly: Percentage biodistribution in mouse brain, 60 minutes post injection. In kind it is ADME, organism-based. The following applies: in vivo, 1 h. In a few lines:
(§2)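 Male Swiss Albino mice (19–34g, at least five per group) were injected in the tail vein with HPLC-purified 99mTc complex in 50% methanol (0.1 mL, 2–3 μCi). Killed by cardiectomy under slight ether anesthesia at 5, 10, 30 or 60 min. Organs were excised, weighed and γ-counted against standards of 1% injected dose, as % ID/organ. Bladder plus excreted urine was not weighed. Stomach and intestines were not emptied.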

Series [6] is filed under the species Mus musculus. Nature of the series: Percentage biodistribution in mouse brain, 30 minutes post injection. The following applies: in vivo, 0.5 h. The format is ADME, organism-based. The essentials:
as §2

For series [7], the species on record is Mus musculus. Nature of the series: Percentage biodistribution in mouse liver, 10 minutes post injection. The format is ADME, organism-based. The conditions noted are these: in vivo. In a few lines:
as §2

Series [8] in a line: Partition coefficient (logD7.4). In kind it is physicochemical. The conditions noted are these: octanol/water, pH 7.4. The essentials:
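HPLC-purified 99mTc complex (0.1 mL) was added to 2 mL each of 1-octanol and 0.125 M phosphate buffer, pH 7.4. The mix was vortexed and centrifuged at 5000 rpm for 5 min. Three 0.2 mL samples per layer were γ-counted. Mean cpm/mL of octanol was divided by that of buffer.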

The species named for series [9] is Mus musculus. Nature of the series: Percentage biodistribution in mouse liver, 30 minutes of post injection. The conditions noted are these: in vivo, 0.5 h. In kind it is ADME, organism-based. In a few lines: as §2
The species named for series [10] is Mus musculus. Nature of the series: Percentage biodistribution in mouse lung, 30 minutes post injection. The conditions noted are these: in vivo, 0.5 h. In kind it is ADME, organism-based. In a few lines:
as §2

For series [11], the species on record is Mus musculus. Nature of the series: Percentage biodistribution in mouse stomach. The format is ADME, organism-based. The conditions noted are these: in vivo. In a few lines:
as §2

The species entered for series [12] is Mus musculus. Put plainly: Percentage biodistribution in mouse heart, 30 minutes post injection. The format is ADME, organism-based. The conditions noted are these: in vivo, 0.5 h. In a few lines: as §2
For series [13], the species on record is Mus musculus. Put plainly: Percentage biodistribution in mouse heart, 60 minutes post injection. The format is ADME, organism-based. The following applies: in vivo, 1 h. In a few lines:
as §2

For series [14], the species on record is Mus musculus. Nature of the series: Biodistribution in mice lungs at 10 min of post injection. The format is ADME, organism-based, Lung. The conditions noted are these: in vivo. The essentials:
as §2

Series [15] is filed under the species Mus musculus. Nature of the series: Percentage biodistribution in mouse brain, 10 minutes post injection. In kind it is ADME, organism-based. The following applies: in vivo. The essentials: as §2
The species entered for series [16] is Mus musculus. Put plainly: Percentage biodistribution in mouse blood, 30 minutes post injection. The format is ADME, organism-based. The conditions noted are these: in vivo, 0.5 h. In a few lines: (§3)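 Mice (Swiss Albino males, 19–34g, ≥5/group) received tail-vein HPLC-purified 99mTc complex (0.1 mL, 2–3 μCi, 50% methanol) and were killed by cardiectomy under ether at set times. Blood % ID was computed from measured activity and sample weight, with blood taken as 7% of body weight, against 1%-dose standards.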

Series [17] is filed under the species Mus musculus. Put plainly: Percentage biodistribution in mouse heart, 10 minutes post injection. In kind it is ADME, organism-based. The conditions noted are these: in vivo. In a few lines: as §2
For series [18], the species on record is Mus musculus. Nature of the series: Percentage biodistribution in mouse blood, 10 minutes post injection. In kind it is ADME, organism-based. The conditions noted are these: in vivo. In a few lines: as §3
The species entered for series [19] is Mus musculus. Nature of the series: Percentage biodistribution in mousee lung, 5 minutes post injection. In kind it is ADME, organism-based. The following applies: in vivo. The essentials:
as §2

For series [20], the species on record is Mus musculus. Nature of the series: Percentage biodistribution in mouse intestine, 5 minutes post injection. In kind it is ADME, organism-based. The following applies: in vivo. In a few lines:
as §2

The species named for series [21] is Mus musculus. Put plainly: Percentage biodistribution in mouse brain, 5 minutes post injection. The following applies: in vivo. The format is ADME, organism-based. In a few lines:
as §2

The species named for series [22] is Mus musculus. Nature of the series: Percentage biodistribution in mouse blood, 60 minutes post injection. The format is ADME, organism-based. The following applies: in vivo, 1 h. The essentials: as §3
The species entered for series [23] is Mus musculus. Put plainly: Percentage biodistribution in mouse intestine, 30 minutes post injection. In kind it is ADME, organism-based. The conditions noted are these: in vivo, 0.5 h. The essentials:
as §2

The species entered for series [24] is Mus musculus. Nature of the series: Percentage biodistribution in mouse liver, 5 minutes post injection. In kind it is ADME, organism-based. The following applies: in vivo. In a few lines:
as §2

The species entered for series [25] is Mus musculus. Put plainly: Biodistribution in mice bladder plus excreted urine was determined. The format is ADME, organism-based. The conditions noted are these: in vivo. The essentials:
as §2

For series [26], the species on record is Mus musculus. Put plainly: Percentage biodistribution in mouse blood, 5 minutes post injection. The format is ADME, organism-based. The following applies: in vivo. In a few lines:
as §3

The species named for series [27] is Mus musculus. Nature of the series: Biodistribution in mice lungs at 60 min of post injection. The following applies: in vivo, 1 h. The format is ADME, organism-based, Lung. The essentials:
as §2

For series [28], the species on record is Mus musculus. Put plainly: Percentage biodistribution in mouse intestine, 10 minutes post injection. In kind it is ADME, organism-based. The following applies: in vivo. The essentials:
as §2

The species entered for series [29] is Mus musculus. Put plainly: Percentage biodistribution in mouse intestine, 60 minutes post injection. The format is ADME, organism-based. The conditions noted are these: in vivo, 1 h. The essentials: as §2
The species named for series [30] is Mus musculus. Nature of the series: Percentage biodistribution in mouse heart, 5 minutes post injection. In kind it is ADME, organism-based. The following applies: in vivo. The essentials: as §2
The species entered for series [31] is Mus musculus. Nature of the series: Percentage biodistribution in mouse spleen. In kind it is ADME, organism-based. The conditions noted are these: in vivo. The essentials: as §2
The species entered for series [32] is Mus musculus. Put plainly: Biodistribution in mice liver at 60 minutes of post injection. The format is ADME, organism-based. The following applies: in vivo, 1 h. The essentials:
as §2

“And” between values parts separate entries of the source, which are not always exact repeats. Equal values may be shown once.

With “[4-methoxythio)phenolato][N,N-bis(2-mercaptoethyl)-N',N'-diethylethylenediamine] oxotechnetium [listing 1 of 2 here]”, in series [1], the Retention ratio was 0.25 and 0.57. In addition, the Ratio was 1.7 and 4.43 in [2]; 4.23 in series [3]; 4.71 in [4].
On to “[4-methoxythio)phenolato][N,N-bis(2-mercaptoethyl)-N',N'-diethylethylenediamine] oxotechnetium [listing 2 of 2 here]”, for which the ID/organ is 1.54% in the series filed under Mus musculus [5]; 0.56% and 1.71% in the series listed under Mus musculus [6]; 14.14% in the series listed under Mus musculus [7]; 27.33% and 25.58% in the series listed under Mus musculus [9]; 3.49% and 3.09% in the series listed under Mus musculus [10]; 2.43% and 2.34% in the series listed under Mus musculus [11]. Also, the ID/organ in the series filed under Mus musculus [12] is 0.28% and 0.19%; in the series filed under Mus musculus [13] it was 0.12%; in the series listed under Mus musculus [14], 9.78%; in the series filed under Mus musculus [15], 2.47%; in the series listed under Mus musculus [16], 5.14% and 1.29%; in the series listed under Mus musculus [17], 0.46%. Also, the ID/organ in the series filed under Mus musculus [18] was 1.53%; in the series filed under Mus musculus [19], 11.03% and 15.37%; in the series listed under Mus musculus [20], 9.22% and 8.31%; in the series listed under Mus musculus [21] it was 2.26% and 3.01%; in the series filed under Mus musculus [22], 1.21%; in the series filed under Mus musculus [23] it was 21.19% and 18.99%. The ID/organ in the series listed under Mus musculus [24] is 17.06% and 10.73%; in the series listed under Mus musculus [25] it was 2.24% and 6.87%; in the series listed under Mus musculus [26] it was 6.09% and 2.02%; in the series listed under Mus musculus [27] it was 1.79%; in the series listed under Mus musculus [28] it was 9.61%; in the series listed under Mus musculus [29] it was 33.7%. Moreover, the ID/organ was 0.81% and 0.74% in the series filed under Mus musculus [30]; 0.61% and 0.21% in the series filed under Mus musculus [31]; 35.12% in the series listed under Mus musculus [32]. Besides, the logD in series [8] was 2.54 and 2.63.
